Assays:
[1] = target: Tyrosine-protein kinase ABL1 (Homo sapiens, UniProt P00519); test: Inhibition of ABL Lys1 labeling site in human Huh-7 cell lysate at 1 uM by KiNativ Profiling analysis relative to control; assay type: subcellular
[2] = target: Serine/threonine-protein kinase PLK1 (Homo sapiens) (UniProt P53350); test: Inhibition of PLK1 Lys1 labeling site in human A-375 cells at 5 uM by KiNativ Profiling analysis relative to control; assay type: cell-based
[3] = target: Cyclin-dependent kinase 2 (Homo sapiens) (UniProt P24941); test: Inhibition of CDK2 Lys1 labeling site in human A-375 cells at 0.05 uM by KiNativ Profiling analysis relative to control; assay type: cell-based
[4] = target: STE20-like serine/threonine-protein kinase (Homo sapiens) (UniProt Q9H2G2); test: Inhibition of SLK Lys1 labeling site in human A-375 cells at 0.05 uM by KiNativ Profiling analysis relative to control; assay type: cell-based
[5] = target: Ribosomal protein S6 kinase alpha-2 (Homo sapiens) (UniProt Q15349); test: Inhibition of RSK3 Protein Kinase Domain in human A-375 cells at 0.5 uM by KiNativ Profiling analysis relative to control; assay type: cell-based
Ribosomal protein S6 kinase alpha-2 (Homo sapiens), sequence (Q15349 whole entry, the tested form may be a part): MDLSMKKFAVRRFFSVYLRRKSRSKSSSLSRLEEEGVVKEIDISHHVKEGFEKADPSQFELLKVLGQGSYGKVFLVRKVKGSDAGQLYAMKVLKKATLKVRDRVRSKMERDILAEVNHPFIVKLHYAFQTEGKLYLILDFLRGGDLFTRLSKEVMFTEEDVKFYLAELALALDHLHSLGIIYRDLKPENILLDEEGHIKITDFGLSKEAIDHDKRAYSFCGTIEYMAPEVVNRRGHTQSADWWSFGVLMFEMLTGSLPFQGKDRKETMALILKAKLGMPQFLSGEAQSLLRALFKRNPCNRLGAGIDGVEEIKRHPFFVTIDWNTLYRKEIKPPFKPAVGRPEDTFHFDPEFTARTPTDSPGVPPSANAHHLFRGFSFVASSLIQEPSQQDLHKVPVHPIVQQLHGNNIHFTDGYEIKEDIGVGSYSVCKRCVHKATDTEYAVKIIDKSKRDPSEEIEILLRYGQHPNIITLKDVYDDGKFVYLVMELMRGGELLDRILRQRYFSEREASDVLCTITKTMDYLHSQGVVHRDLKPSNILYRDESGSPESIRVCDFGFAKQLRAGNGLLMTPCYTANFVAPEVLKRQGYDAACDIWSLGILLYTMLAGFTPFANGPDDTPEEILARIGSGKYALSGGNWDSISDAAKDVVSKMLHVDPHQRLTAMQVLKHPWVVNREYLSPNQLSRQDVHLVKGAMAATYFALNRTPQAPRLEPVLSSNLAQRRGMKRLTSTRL
Method in brief: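 Live A375 melanoma cells treated with compound at 5 or 0.5 μM, then lysed. Lysate kinases were labeled with a lysine-reactive ATP or ADP-biotin probe. Inhibition was read as protection of labeling sites from the probe.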

[6] = target: Mitogen-activated protein kinase kinase kinase 11 (Homo sapiens) (UniProt Q16584); test: Inhibition of MLK3 Lys2 labeling site in human A-375 cells at 0.5 uM by KiNativ Profiling analysis relative to control; assay type: cell-based
Mitogen-activated protein kinase kinase kinase 11 (Homo sapiens), sequence (Q16584 whole entry, looked up): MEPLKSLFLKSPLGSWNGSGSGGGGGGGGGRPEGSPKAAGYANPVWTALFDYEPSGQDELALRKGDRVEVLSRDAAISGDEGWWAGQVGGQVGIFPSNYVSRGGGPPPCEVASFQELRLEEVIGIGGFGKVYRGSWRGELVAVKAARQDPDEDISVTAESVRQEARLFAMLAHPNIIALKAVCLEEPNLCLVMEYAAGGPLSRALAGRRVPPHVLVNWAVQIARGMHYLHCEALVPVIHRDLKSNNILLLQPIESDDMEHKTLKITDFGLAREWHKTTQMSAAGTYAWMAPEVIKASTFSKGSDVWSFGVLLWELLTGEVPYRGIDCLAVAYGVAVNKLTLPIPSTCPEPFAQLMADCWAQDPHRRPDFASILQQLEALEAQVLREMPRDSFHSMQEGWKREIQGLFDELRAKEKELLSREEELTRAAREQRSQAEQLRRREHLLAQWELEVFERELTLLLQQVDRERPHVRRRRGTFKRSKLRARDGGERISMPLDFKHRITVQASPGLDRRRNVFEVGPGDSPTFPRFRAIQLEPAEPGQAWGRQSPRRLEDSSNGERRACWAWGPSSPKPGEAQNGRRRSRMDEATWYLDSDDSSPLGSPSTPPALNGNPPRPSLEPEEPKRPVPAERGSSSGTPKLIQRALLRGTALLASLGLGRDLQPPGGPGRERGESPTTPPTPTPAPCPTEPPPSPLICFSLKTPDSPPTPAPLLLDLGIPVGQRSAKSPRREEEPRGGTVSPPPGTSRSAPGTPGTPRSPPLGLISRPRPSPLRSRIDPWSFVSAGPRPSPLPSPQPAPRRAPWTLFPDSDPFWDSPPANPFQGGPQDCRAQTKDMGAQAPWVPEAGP

[7] = target: Mitogen-activated protein kinase 14 (Homo sapiens, UniProt Q16539); test: Inhibition of p38 alpha Lys2 labeling site in human A-375 cells at 0.05 uM by KiNativ Profiling analysis relative to control; assay type: cell-based
Mitogen-activated protein kinase 14, sequence (Q16539 whole entry): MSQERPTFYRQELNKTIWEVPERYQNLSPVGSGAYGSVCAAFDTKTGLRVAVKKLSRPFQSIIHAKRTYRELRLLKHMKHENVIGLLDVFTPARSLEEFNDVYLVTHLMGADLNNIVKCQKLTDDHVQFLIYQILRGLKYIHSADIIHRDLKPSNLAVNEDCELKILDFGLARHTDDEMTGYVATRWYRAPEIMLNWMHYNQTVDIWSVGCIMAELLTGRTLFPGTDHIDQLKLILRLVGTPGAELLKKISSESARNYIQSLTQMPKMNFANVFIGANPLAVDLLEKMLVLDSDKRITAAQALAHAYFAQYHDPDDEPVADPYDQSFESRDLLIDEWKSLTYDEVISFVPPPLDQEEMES

[8] = target: Cyclin-dependent kinase 1 (Homo sapiens) (UniProt P06493); test: Inhibition of CDC2 Lys2 labeling site harbouring VLHRDLKPQNLLIDDKGTIK in human A-375 cells at 0.05 uM by KiNativ Profiling analysis relative to control; assay type: cell-based
Cyclin-dependent kinase 1 (Homo sapiens), sequence (P06493 whole entry, looked up): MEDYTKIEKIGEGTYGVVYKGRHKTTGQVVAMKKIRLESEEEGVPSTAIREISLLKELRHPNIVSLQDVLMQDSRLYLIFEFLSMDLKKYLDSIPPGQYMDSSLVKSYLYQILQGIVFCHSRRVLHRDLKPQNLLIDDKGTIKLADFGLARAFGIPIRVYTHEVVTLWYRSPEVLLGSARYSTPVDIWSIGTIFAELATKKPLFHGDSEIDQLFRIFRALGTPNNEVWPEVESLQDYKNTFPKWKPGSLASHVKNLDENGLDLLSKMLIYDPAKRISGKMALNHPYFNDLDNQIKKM

[9] = target: p38 delta/gamma (Homo sapiens) (UniProt O15264+P53778); test: Inhibition of p38delta/gamma Lys2 labeling site in human A-375 cells at 0.5 uM by KiNativ Profiling analysis relative to control; assay type: cell-based
[10] = AUC last in Swiss albino mouse at 10 mg/kg, po measured upto 24 hrs by LC/MS/MS analysis; assay type: ADME, organism-based; conditions: in vivo
[11] = target: Epidermal growth factor receptor (Homo sapiens) (UniProt P00533); test: Inhibition of EGFR ACT labeling site harbouring LLGAEEKEYHAEGGKVPIK in human A-375 cells at 0.05 uM by KiNativ Profiling analysis relative to control; assay type: cell-based
Epidermal growth factor receptor (Homo sapiens), sequence (P00533 whole entry): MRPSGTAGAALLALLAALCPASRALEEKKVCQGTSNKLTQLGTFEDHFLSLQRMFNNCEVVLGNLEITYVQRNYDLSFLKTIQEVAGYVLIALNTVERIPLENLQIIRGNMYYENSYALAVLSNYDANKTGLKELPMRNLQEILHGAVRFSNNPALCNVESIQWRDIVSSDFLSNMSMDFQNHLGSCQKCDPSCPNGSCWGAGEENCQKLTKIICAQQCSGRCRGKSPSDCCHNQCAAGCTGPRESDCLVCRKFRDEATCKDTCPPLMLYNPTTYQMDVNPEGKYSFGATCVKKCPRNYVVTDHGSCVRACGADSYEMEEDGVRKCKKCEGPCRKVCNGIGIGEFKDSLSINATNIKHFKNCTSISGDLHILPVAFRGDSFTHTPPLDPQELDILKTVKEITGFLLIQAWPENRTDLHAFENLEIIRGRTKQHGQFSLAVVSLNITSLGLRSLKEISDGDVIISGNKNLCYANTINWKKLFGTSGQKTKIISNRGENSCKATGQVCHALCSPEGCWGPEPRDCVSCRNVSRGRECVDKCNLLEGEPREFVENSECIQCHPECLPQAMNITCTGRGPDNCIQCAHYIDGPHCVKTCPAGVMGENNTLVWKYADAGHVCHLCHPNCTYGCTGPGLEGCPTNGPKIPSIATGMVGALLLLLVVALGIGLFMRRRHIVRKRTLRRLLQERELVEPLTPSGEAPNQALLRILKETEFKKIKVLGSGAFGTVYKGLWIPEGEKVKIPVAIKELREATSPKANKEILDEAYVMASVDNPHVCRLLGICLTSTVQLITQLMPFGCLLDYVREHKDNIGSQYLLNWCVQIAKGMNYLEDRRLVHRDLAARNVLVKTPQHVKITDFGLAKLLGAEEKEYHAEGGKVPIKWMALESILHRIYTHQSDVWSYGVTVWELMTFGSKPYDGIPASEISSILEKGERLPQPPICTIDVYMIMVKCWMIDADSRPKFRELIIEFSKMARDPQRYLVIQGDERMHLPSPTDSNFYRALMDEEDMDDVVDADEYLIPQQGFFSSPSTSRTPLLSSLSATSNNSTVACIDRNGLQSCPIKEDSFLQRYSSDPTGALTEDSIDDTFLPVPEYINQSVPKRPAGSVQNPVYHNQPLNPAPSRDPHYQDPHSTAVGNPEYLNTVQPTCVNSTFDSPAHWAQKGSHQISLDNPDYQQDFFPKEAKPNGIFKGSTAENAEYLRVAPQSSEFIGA

[12] = target: T1, Serine/threonine-protein kinase TBK1 (Homo sapiens) (UniProt Q9UHD2); test: Inhibition of TBK1 Lys2 labeling site in human A-375 cells at 0.05 uM by KiNativ Profiling analysis relative to control; assay type: cell-based
T1 sequence (whole entry): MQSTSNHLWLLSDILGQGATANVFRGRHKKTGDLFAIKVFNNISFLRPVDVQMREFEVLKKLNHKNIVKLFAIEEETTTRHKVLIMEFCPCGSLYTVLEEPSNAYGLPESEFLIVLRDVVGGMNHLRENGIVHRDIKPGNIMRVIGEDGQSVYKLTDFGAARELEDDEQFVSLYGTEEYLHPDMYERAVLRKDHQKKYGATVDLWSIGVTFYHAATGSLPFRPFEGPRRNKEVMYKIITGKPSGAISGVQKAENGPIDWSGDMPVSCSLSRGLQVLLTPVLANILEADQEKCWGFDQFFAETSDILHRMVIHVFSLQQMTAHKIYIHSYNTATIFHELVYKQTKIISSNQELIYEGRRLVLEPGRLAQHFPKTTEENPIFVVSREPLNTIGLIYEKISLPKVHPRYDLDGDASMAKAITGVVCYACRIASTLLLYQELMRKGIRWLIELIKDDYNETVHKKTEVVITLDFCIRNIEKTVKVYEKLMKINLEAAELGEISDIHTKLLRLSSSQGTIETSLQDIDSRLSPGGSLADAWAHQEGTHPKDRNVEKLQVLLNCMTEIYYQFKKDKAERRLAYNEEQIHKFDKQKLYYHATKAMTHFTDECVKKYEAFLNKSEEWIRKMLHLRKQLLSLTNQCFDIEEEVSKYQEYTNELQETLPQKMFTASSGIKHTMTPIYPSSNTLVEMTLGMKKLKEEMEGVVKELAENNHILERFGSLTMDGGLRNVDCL

[13] = target: T2, Mitogen-activated protein kinase kinase kinase 2 (Homo sapiens) (UniProt Q9Y2U5); test: Inhibition of MAP3K2 Lys1 labeling site harbouring VYLCYDVDTGRELAVKQVQFDPDSPETSKEVNALECEIQLLK in human A-375 cells at 0.5 uM by KiNativ Profiling analysis relative to control; assay type: cell-based
T2 sequence (whole entry): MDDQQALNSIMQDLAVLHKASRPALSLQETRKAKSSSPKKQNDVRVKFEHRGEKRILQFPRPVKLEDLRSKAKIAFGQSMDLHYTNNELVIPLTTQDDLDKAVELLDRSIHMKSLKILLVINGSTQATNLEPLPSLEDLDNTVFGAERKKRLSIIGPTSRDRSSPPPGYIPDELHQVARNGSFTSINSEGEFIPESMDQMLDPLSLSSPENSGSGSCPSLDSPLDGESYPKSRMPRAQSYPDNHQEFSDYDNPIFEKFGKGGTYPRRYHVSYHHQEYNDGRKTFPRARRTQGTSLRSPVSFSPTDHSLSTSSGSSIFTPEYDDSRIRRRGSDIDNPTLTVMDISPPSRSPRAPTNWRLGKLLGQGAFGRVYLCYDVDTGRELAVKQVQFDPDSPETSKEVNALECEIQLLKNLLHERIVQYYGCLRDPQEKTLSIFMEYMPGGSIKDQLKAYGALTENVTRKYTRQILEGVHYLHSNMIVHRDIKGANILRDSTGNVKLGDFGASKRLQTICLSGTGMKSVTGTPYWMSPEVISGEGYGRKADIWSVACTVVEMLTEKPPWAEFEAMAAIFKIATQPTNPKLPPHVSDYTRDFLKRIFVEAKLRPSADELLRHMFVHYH

[14] = target: Serine/threonine-protein kinase 25 (Homo sapiens) (UniProt O00506); test: Inhibition of YSK1 Lys2 labeling site in human A-375 cells at 5 uM by KiNativ Profiling analysis relative to control; assay type: cell-based
[15] = target: Mitogen-activated protein kinase 10 (Homo sapiens, UniProt P53779); test: Inhibition of JNK3 Lys2 labeling site in human A-375 cells at 0.5 uM by KiNativ Profiling analysis relative to control; assay type: cell-based
Mitogen-activated protein kinase 10, sequence (P53779 whole entry): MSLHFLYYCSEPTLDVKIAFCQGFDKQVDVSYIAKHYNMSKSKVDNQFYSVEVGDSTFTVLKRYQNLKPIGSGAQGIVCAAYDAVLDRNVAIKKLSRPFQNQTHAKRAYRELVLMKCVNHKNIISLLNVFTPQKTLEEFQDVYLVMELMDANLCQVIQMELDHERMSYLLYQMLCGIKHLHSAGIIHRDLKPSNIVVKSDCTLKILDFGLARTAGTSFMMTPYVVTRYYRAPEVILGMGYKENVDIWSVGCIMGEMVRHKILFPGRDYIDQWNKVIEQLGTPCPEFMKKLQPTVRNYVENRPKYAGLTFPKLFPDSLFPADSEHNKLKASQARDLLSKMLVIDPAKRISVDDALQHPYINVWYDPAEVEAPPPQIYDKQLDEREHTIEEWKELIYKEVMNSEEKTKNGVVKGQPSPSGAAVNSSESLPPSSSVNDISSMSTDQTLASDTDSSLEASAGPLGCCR

Tyrosine-protein kinase ABL1, sequence (P00519 whole entry): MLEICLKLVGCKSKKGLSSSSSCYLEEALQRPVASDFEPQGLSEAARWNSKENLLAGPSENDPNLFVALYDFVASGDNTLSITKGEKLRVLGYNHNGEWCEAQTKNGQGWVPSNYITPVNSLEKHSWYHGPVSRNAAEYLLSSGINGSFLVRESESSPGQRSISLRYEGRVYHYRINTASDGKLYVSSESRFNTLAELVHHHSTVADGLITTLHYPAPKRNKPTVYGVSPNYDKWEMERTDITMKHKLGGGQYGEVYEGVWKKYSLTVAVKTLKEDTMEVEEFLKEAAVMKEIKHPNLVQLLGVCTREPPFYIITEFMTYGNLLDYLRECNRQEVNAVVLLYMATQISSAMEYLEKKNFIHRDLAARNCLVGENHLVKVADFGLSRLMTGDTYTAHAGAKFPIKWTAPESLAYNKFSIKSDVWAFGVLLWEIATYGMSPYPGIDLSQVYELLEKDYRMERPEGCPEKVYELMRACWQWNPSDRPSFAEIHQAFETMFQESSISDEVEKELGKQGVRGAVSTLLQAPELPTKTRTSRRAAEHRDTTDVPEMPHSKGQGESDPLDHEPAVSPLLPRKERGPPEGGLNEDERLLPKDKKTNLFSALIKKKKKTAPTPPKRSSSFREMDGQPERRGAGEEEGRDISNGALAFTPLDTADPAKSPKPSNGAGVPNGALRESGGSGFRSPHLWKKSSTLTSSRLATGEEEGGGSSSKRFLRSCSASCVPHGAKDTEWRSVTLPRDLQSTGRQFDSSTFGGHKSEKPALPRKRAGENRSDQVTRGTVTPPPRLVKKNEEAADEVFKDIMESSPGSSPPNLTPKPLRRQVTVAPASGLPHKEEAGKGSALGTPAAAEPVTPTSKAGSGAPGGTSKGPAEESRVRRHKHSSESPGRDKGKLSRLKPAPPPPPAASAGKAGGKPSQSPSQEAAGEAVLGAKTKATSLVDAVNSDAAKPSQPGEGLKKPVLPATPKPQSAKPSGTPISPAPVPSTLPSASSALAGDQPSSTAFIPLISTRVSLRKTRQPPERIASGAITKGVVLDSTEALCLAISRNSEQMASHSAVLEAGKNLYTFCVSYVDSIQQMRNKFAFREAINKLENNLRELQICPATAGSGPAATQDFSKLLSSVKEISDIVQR

CNc1cc(Oc2cc(C(=O)Nc3cc(-n4cnc(C)c4)cc(C(F)(F)F)c3)ccc2C)ncn1
inhibition [1]: 51.8%

CNc1cc(Oc2cc(C(=O)Nc3cc(N4CCN(C)CC4)cc(C(F)(F)F)c3)ccc2C)ncn1
inhibition [1]: 48.4%

CCN1CCN(Cc2ccc(NC(=O)c3ccc(C)c(Oc4ccnc5[nH]ccc45)c3)cc2C(F)(F)F)CC1
inhibition [2]: -7.3% | inhibition [3]: 16.1% | inhibition [4]: 13% | inhibition [5]: 0.9% | inhibition [6]: 0.3% | inhibition [7]: 4.2% | inhibition [8]: -2.9% | inhibition [9]: 86.2% | AUClast [10]: 1369 ng·h/mL | inhibition [11]: 17.5% | inhibition [12]: 29.2% | inhibition [13]: 17.4% | inhibition [14]: 15.4% | inhibition [15]: 73.7%

CCN1CCN(Cc2ccc(NC(=O)c3ccc(C)c(/C=C/c4cnc5[nH]ccc5c4OC)c3)cc2C(F)(F)F)CC1
inhibition [2]: 5.7% | inhibition [3]: 13.8% | inhibition [4]: 2.2% | inhibition [5]: 3.2% | inhibition [6]: 10.5% | inhibition [7]: 59.4% | inhibition [8]: 6.4% | inhibition [9]: 25.2% | AUClast [10]: 295 ng·h/mL | inhibition [11]: -6.7% | inhibition [12]: 19.8% | inhibition [13]: -0.7% | inhibition [14]: 20.9% | inhibition [15]: 40.6%
